ChEMBL document CHEMBL1143847, “Competitive inhibitors of the CphA metallo-beta-lactamase from Aeromonas hydrophila” (Antimicrob Agents Chemother, 2007)

Key:
Beta-lactamase [1] = target: T1, Beta-lactamase (Aeromonas hydrophila, UniProt Q44079); experiment: Inhibition of Aeromonas hydrophila beta lactamase CphA by competitive inhibition assay
Beta-lactamase [2] = target: T1, Beta-lactamase; experiment: Inhibition of Aeromonas hydrophila beta lactamase CphA at pH 9.0
Beta-lactamase [3] = target: T1, Beta-lactamase; experiment: Inhibition of Aeromonas hydrophila beta lactamase CphA at pH 8.0
Beta-lactamase [4] = target: T1, Beta-lactamase; experiment: Inhibition of Aeromonas hydrophila beta lactamase CphA at pH 10.0
Beta-lactamase [5] = target: T1, Beta-lactamase; experiment: Inhibition of Aeromonas hydrophila beta lactamase CphA at pH 7.0
[6] = Inhibition of Aeromonas hydrophila beta lactamase CphA N116H-N220G mutant by competitive inhibition assay
Summary of the method: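 Purified double-mutant enzyme (0.03–0.7 nM) in 20 mM HEPES pH 7.0 with 20 μg/ml BSA. Imipenem was varied 20–200 μM at three inhibitor concentrations and without inhibitor, with no preincubation, at 30°C. Initial rates were Hanes-linearized to give the competitive Ki. The dizinc form was run separately with cefotaxime in 20 mM cacodylate pH 6.5, BSA, 100 μM ZnCl2.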

T1 sequence (Q44079 whole entry): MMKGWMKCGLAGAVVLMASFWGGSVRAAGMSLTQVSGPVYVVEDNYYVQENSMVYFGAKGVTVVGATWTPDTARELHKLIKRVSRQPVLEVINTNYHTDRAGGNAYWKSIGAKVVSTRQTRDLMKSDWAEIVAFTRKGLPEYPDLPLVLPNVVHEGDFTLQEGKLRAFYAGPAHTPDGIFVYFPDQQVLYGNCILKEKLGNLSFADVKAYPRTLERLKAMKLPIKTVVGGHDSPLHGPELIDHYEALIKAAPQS

Structure (SMILES) | Ki (Beta-lactamase [1]) [µM] | Ki (Beta-lactamase [2]) [µM] | Ki (Beta-lactamase [3]) [µM] | Ki (Beta-lactamase [4]) [µM] | Ki (Beta-lactamase [5]) [µM] | Ki [6] [µM]
O=C(O)c1ccncc1C(=O)O | 1100 | – | – | – | – | –
O=C(O)c1ccccn1 [2-PICOLINIC ACID] | 5.7 | 440 | 76 | 1100 | 46 | 13
O=C(O)c1ccc(C(=O)O)nc1 [PYRIDINE-2,5-DICARBOXYLIC ACID] | 420 | – | – | – | – | –
O=C(O)c1cccnc1C(=O)O [QUINOLINIC ACID] | 200 | – | – | – | – | –
